Source: ChEMBL document CHEMBL2057145, “Development of novel antibacterial agents against methicillin-resistant Staphylococcus aureus” (Bioorg Med Chem, 2012)
Values after ≈ are worked out from the molar mass of the structure shown.

Key:
Staphylococcus aureus [1] = experiment: Antibacterial activity against Staphylococcus aureus ATCC 29213 after 24 hrs by broth microdilution method; assay type: functional; settings: ATCC 29213, 24 h
[2] = test system: Staphylococcus epidermidis; experiment: Antibacterial activity against Staphylococcus epidermidis ATCC 35984 after 24 hrs by broth microdilution method; assay type: functional; settings: RP62A
HT-29 = experiment: Antiproliferative activity against human HT-29 cells after 24 hrs by MTT assay; assay type: cell-based; settings: HT-29, 24 h
In short: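 HT-29 human colon adenocarcinoma cells seeded at 1 × 10⁴ cells/well in RPMI 1640 with 10% FBS and 10 µg/mL gentamicin, left overnight at 37 °C, 5% CO₂. Medium then replaced with medium holding test agents (final DMSO 0.1%; DMSO-only controls), at least 6 wells per condition, for 24 h. Viability read by MTT (0.5 mg/mL, 2 h, 37 °C), DMSO solubilization, absorbance 570 nm.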

[3] = Selectivity ratio of IC50 for human HT-29 cells to MIC for Staphylococcus aureus ATCC 29213; assay type: functional
In short: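 Ratio of HT-29 IC50 (MTT assay, 24 h exposure) to MIC against S. aureus ATCC 29213 (CLSI broth microdilution, 24 h, 37 °C).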

[4] = test system: Staphylococcus intermedius; experiment: Antibacterial activity against Staphylococcus intermedius ATCC 29663 after 24 hrs by broth microdilution method; assay type: functional; settings: ATCC 29663, 24 h
[5] = test system: Staphylococcus lugdunensis; experiment: Antibacterial activity against Staphylococcus lugdunensis isolate NTUH after 24 hrs by broth microdilution method; assay type: functional
Staphylococcus aureus [6] = experiment: Bactericidal activity against Staphylococcus aureus ATCC 29213 assessed as decrease in bacterial count at 8 times compound MIC after 24 hrs by time-kill assay; assay type: functional; design: scale not given: the % may be the effect or the level left
In short: (§1)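 S. aureus ATCC 29213 at 5 × 10⁵ CFU/mL in CAMHB exposed to test agents at 2-, 4- and 8-fold MIC, in triplicate. DMSO-matched medium served as control. At successive times, aliquots serially diluted in PBS and plated on LB agar (37 °C, 16 h). Counts given as CFU/mL, mean ± SD (n = 3); 99.9% killing used as reference.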

Staphylococcus aureus [7] = experiment: Antibacterial activity against methicillin-resistant Staphylococcus aureus ATCC 33592 infected in C57BL/6 mouse assessed as mouse survival time at 30 mg/kg, ip administered 1 hr post infection; assay type: functional; settings: route intraperitoneal
In short: (§2)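 Female C57BL/6 mice, N = 5 per group, were infected ip with a 100% lethal dose of MRSA, 7 × 10⁷ CFU in 0.3 ml PBS. At 1 h they received one ip dose of 30 mg/kg in vehicle (40% PEG-400, 10% […], 10% DMSO in normal saline). Body weight and morbidity were recorded daily for 7 days. Mice were sacrificed on significant morbidity, including 20% weight loss.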

Mus musculus [8] = experiment: Toxicity in C57BL/6 mouse infected with methicillin-resistant Staphylococcus aureus ATCC 33592 assessed as weight loss at 30 mg/kg, ip administered 1 hr post infection measured on day 1 post infection; assay type: organism-based; design: dose 30 mg/kg, route intraperitoneal; settings: in vivo; in short: as §2
Mus musculus [9] = experiment: Toxicity in C57BL/6 mouse infected with methicillin-resistant Staphylococcus aureus ATCC 33592 assessed as weight loss at 30 mg/kg, ip administered 1 hr post infection measured on day 3 to 6 post infection; assay type: organism-based; design: dose 30 mg/kg, route intraperitoneal; settings: in vivo; in short: as §2
Mus musculus [10] = experiment: Toxicity in C57BL/6 mouse infected with methicillin-resistant Staphylococcus aureus ATCC 33592 assessed as mortality at 30 mg/kg, ip administered 1 hr post infection; assay type: organism-based; design: dose 30 mg/kg, route intraperitoneal; settings: in vivo; in short: as §2
Staphylococcus aureus [11] = experiment: Bactericidal activity against Staphylococcus aureus ATCC 29213 assessed as decrease in bacterial count at 2 to 8 times compound MIC by time-kill assay; assay type: functional, organism-based; settings: TDE = time-dependent effect; in short: as §1
Staphylococcus aureus [12] = experiment: Antibacterial activity against Staphylococcus aureus ATCC 12598 after 24 hrs by broth microdilution method; assay type: functional; settings: ATCC 12598, 24 h
In short: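 CLSI broth microdilution. Incubation 37 °C for 24 h. MIC is the lowest concentration with no visible bacterial growth. DMSO stocks diluted in culture medium to a final DMSO of 0.1%.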

[13] = test system: Staphylococcus epidermidis; experiment: Antibacterial activity against Staphylococcus epidermidis ATCC 12228 after 24 hrs by broth microdilution method; assay type: functional; settings: ATCC 12228, 24 h
Staphylococcus aureus [14] = experiment: Antibacterial activity against methicillin-resistant Staphylococcus aureus ATCC 33592 after 24 hrs by broth microdilution method; assay type: functional; settings: ATCC 33592, 24 h
In short: (§3)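 CLSI broth microdilution. Bacteria grown overnight on LB agar, suspended in PBS, then exposed to test agents at 0.25 to 64 µg/mL in triplicate. Incubation 37 °C for 24 h. MIC is the lowest concentration with no visible bacterial growth. DMSO stocks diluted in culture medium to a final DMSO of 0.1%.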

Staphylococcus aureus [15] = experiment: Antibacterial activity against methicillin-resistant Staphylococcus aureus expressing […] subtype VT after 24 hrs by broth microdilution method; assay type: functional; in short: as §3
Staphylococcus aureus [16] = experiment: Antibacterial activity against methicillin-resistant Staphylococcus aureus ATCC 49476 after 24 hrs by broth microdilution method; settings: ATCC 49476, 24 h
[17] = test system: Staphylococcus haemolyticus; experiment: Antibacterial activity against Staphylococcus haemolyticus ATCC 29970 after 24 hrs by broth microdilution method; assay type: functional; settings: ATCC 29970, 24 h
Staphylococcus hominis = experiment: Antibacterial activity against Staphylococcus hominis ATCC 27844 after 24 hrs by broth microdilution method; assay type: functional; settings: ATCC 27844, 24 h
[18] = test system: Staphylococcus saprophyticus; experiment: Antibacterial activity against Staphylococcus saprophyticus ATCC 15305 after 24 hrs by broth microdilution method; assay type: functional; settings: ATCC 15305, 24 h

SMILES	MIC (Staphylococcus aureus [1]) [µg/mL]	MIC [2] [µg/mL]	IC50 (HT-29) [µg/mL]	Ratio [3]	MIC [4] [µg/mL]	MIC [5] [µg/mL]	MIC (Staphylococcus aureus [12]) [µg/mL]	MIC [13] [µg/mL]	MIC (Staphylococcus aureus [14]) [µg/mL]	MIC (Staphylococcus aureus [15]) [µg/mL]	MIC (Staphylococcus aureus [16]) [µg/mL]	also measured
NCCC(=O)Nc1ccc(-n2nc(C(F)(F)F)cc2-c2ccc3c(ccc4ccccc43)c2)cc1	4 (≈ 8.43 µM)	4 (≈ 8.43 µM)	6 (≈ 12.6 µM)	1.5	–	–	–	–	–	–	–	–
NS(=O)(=O)Nc1ccc(-n2nc(C(F)(F)F)cc2-c2c3ccccc3cc3ccccc23)cc1	–	1 (≈ 2.07 µM)	20 (≈ 41.5 µM)	40	0.5 (≈ 1.04 µM)	4 (≈ 8.29 µM)	–	–	–	–	–	Activity (Staphylococcus aureus [6]): 99.99%; Survival (Staphylococcus aureus [7]): 7 days; Activity (Mus musculus [8]): Toxic; Activity (Mus musculus [9]): Non-toxic; Activity (Mus musculus [10]): Toxic; Activity (Staphylococcus aureus [11]): tde
Cc1ccc(-c2cc(C(F)(F)F)nn2-c2ccc(NS(N)(=O)=O)cc2)cc1	4 (≈ 10.1 µM)	4 (≈ 10.1 µM)	28 (≈ 70.6 µM)	7	8 (≈ 20.2 µM)	16 (≈ 40.4 µM)	4 (≈ 10.1 µM)	4 (≈ 10.1 µM)	4 (≈ 10.1 µM)	4 (≈ 10.1 µM)	4 (≈ 10.1 µM)	–
Cc1ccc(-c2ccc(-c3cc(C(F)(F)F)nn3-c3ccc(NS(N)(=O)=O)cc3)cc2)cc1	1 (≈ 2.12 µM)	–	–	9	2 (≈ 4.23 µM)	2 (≈ 4.23 µM)	1 (≈ 2.12 µM)	1 (≈ 2.12 µM)	1 (≈ 2.12 µM)	1 (≈ 2.12 µM)	1 (≈ 2.12 µM)	–
CC1(C)S[C@@H]2[C@H](NC(=O)[C@H](N)c3ccccc3)C(=O)N2[C@H]1C(=O)O [AMPICILLIN]	8 (≈ 22.9 µM)	64 (≈ 183 µM)	–	–	0.125 (≈ 0.358 µM)	32 (≈ 91.6 µM)	0.25 (≈ 0.715 µM)	16 (≈ 45.8 µM)	> 64	> 64	64 (≈ 183 µM)	MIC [17]: 0.25 µg/mL (≈ 0.715 µM); MIC (Staphylococcus hominis): < 0.0625 µg/mL; MIC [18]: 0.5 µg/mL (≈ 1.43 µM)
NS(=O)(=O)Nc1ccc(-n2nc(C(F)(F)F)cc2-c2ccc3ccccc3c2)cc1	1 (≈ 2.31 µM)	–	–	19	2 (≈ 4.63 µM)	4 (≈ 9.25 µM)	–	–	–	–	–	–
NS(=O)(=O)Nc1ccc(-n2nc(C(F)(F)F)cc2-c2ccc(-c3ccc(Br)cc3)cc2)cc1	1 (≈ 1.86 µM)	–	–	10	2 (≈ 3.72 µM)	2 (≈ 3.72 µM)	1 (≈ 1.86 µM)	1 (≈ 1.86 µM)	1 (≈ 1.86 µM)	1 (≈ 1.86 µM)	1 (≈ 1.86 µM)	–
NCCCC[C@H](N)C(=O)Nc1ccc(-n2nc(C(F)(F)F)cc2-c2ccc(-c3ccc(C(F)(F)F)cc3)cc2)cc1	4 (≈ 6.95 µM)	4 (≈ 6.95 µM)	3.3 (≈ 5.73 µM)	0.8	–	–	–	–	–	–	–	–
NCCCC[C@@H](N)C(=O)Nc1ccc(-n2nc(C(F)(F)F)cc2-c2ccc3c(ccc4ccccc43)c2)cc1	4 (≈ 7.52 µM)	4 (≈ 7.52 µM)	–	0.8	–	–	–	–	–	–	–	–
NCCCC[C@H](N)C(=O)Nc1ccc(-n2nc(C(F)(F)F)cc2-c2ccc3c(c2)Nc2ccccc2S3)cc1	2 (≈ 3.62 µM)	–	5.2 (≈ 9.41 µM)	2.6	–	–	–	–	–	–	–	–
NCCCC[C@@H](N)C(=O)Nc1ccc(-n2nc(C(F)(F)F)cc2-c2ccc3c(c2)Nc2ccccc2S3)cc1	4 (≈ 7.24 µM)	4 (≈ 7.24 µM)	17.5 (≈ 31.7 µM)	4.4	–	–	–	–	–	–	–	–
NC(=O)c1ccc(-n2nc(C(F)(F)F)cc2-c2c3ccccc3cc3ccccc23)cc1	2 (≈ 4.64 µM)	2 (≈ 4.64 µM)	12 (≈ 27.8 µM)	6	4 (≈ 9.27 µM)	4 (≈ 9.27 µM)	–	–	4 (≈ 9.27 µM)	–	–	Activity (Staphylococcus aureus [6]): 99.14%; Activity (Staphylococcus aureus [11]): tde
NCC(=O)Nc1ccc(-n2nc(C(F)(F)F)cc2-c2ccc3c(ccc4ccccc43)c2)cc1 [AR-12]	4 (≈ 8.69 µM)	4 (≈ 8.69 µM)	–	0.9	–	–	–	–	–	–	–	–
